Consider five compounds from ChEMBL document CHEMBL2375244 (J Med Chem, 2013).

For orientation: IC50 means the point on the concentration scale where inhibition reaches its midpoint. Usually EC50 stands for the midpoint of the concentration-response curve.

The target in test [1] is T1, CDK2/Cyclin A2 (Homo sapiens, UniProt P24941). The test can be described thus: Inhibition of human CDK2/Cyclin A2 using PKTPKKAKKL as substrate by P33-radiolabeled assay. It counts as protein-complex assay. The essentials:
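Radiometric (P33) kinase assay run by a contract lab on CDK–cyclin complexes. Inhibitor tested in duplicate at 0.05 nM to 1000 nM with ATP at 10 μM. […] For the in-house assays, IC50 was obtained by Hill-equation fitting.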

The nature of test [2]: Cytotoxicity against mouse TM4 cells after 72 hrs by MTT assay. It counts as functional, cell-based. Conditions: TM4, 72 h. The essentials:
(§1)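 Cells kept in RPMI or DMEM with 10% FBS at 37 °C, 5% CO₂ and allowed to attach overnight; 72 h with increasing inhibitor concentrations; then 1 mg/mL MTT for 3 h, DMSO solubilisation, OD read at 540 nm. Testis lines had culture conditions adapted to them. Dose-response in triplicate, 9 concentrations between 0.02 and 100 μM, averaged.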
For orientation: Tetrazolium assays rely on reduction of a dye to a coloured formazan, in cell work by metabolically active cells.

A short description of test [3]: Cytotoxicity against mouse GC-2 cells after 72 hrs by MTT assay. It counts as functional, cell-based. Conditions: GC-2, 72 h. The essentials:
as §1

For a further test, the system named is MDA-MB-468. The test is described as follows: Cytotoxicity against human MDA-MB-468 cells after 72 hrs by MTT assay. Type of test: functional, cell-based. Conditions: MDA-MB-468, 72 h. The essentials:
as §1

Test [4] is described as follows: Cytotoxicity against mouse GC-1 cells after 72 hrs by MTT assay. It counts as functional, cell-based. Conditions: GC-1, 72 h. The essentials:
as §1

For test [5], the target named is T1, CDK2/Cyclin A2. The test is described as follows: Inhibition of human CDK2/Cyclin A2 using PKTPKKAKKL as substrate by fluorescence assay. It counts as protein-complex assay.
For the next test, the system named is BT-549. The test can be described thus: Cytotoxicity against human BT549 cells after 72 hrs by resazurin/resorufin-based fluorescence assay. It counts as functional, cell-based. Conditions: BT-549, 72 h. The essentials:
(§2)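 CellTiter-Blue viability: 1200 cells per well seeded, incubated overnight at 37 °C, 5% CO₂; drugs serially diluted 2:3 in medium, four replicate wells per concentration plus four diluent-only control wells; 72 h exposure; resazurin reduction to resorufin read by fluorescence (579 nm ex/584 nm em). IC50 is the average of three data sets, each using nine concentrations between 0.004 μM and 12.5 μM.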
In general terms: The colour change of resazurin is a common sign of viable cells or microbes.

The test system of another test is SK-UT-1. The test can be described thus: Cytotoxicity against human SK-UT-1 cells after 72 hrs by resazurin/resorufin-based fluorescence assay. It counts as functional, cell-based. Conditions: SK-UT-1, 72 h.
A further test relates to HOS-TE85. The test is described as follows: Cytotoxicity against human MNNG-HOS cells after 72 hrs by resazurin/resorufin-based fluorescence assay. Type of test: functional, cell-based. Conditions: HOS-TE85, 72 h.
Test [6] can be described thus: Cytotoxicity against human RPMI18226 cells after 72 hrs by resazurin/resorufin-based fluorescence assay. Conditions: RPMI18226, 72 h. It counts as functional, cell-based.
The subject of another test is SW872. The test is described as follows: Cytotoxicity against human SW872 cells after 72 hrs by resazurin/resorufin-based fluorescence assay. Conditions: SW872, 72 h. Type of test: functional, cell-based.
The test system of the next test is SK-BR-3. The test is described as follows: Cytotoxicity against human SK-BR-3 cells after 72 hrs by resazurin/resorufin-based fluorescence assay. Type of test: functional, cell-based. Conditions: SK-BR-3, 72 h. The essentials: as §2
A further test relates to SK-ES1. The test is described as follows: Cytotoxicity against human SK-ES-1 cells after 72 hrs by resazurin/resorufin-based fluorescence assay. Conditions: SK-ES1, 72 h. Type of test: functional, cell-based.
Test [7] can be described thus: Cytotoxicity against human NCI-H929 cells after 72 hrs by resazurin/resorufin-based fluorescence assay. Conditions: NCI-H929, 72 h. It counts as functional, cell-based.
Test [8] deals with A673. The test can be described thus: Induction of apoptosis in human A673 cells assessed as caspase-3 activation after 24 hrs by luminescence assay. It counts as functional, cell-based. Conditions: A673, 24 h. The essentials: (§3)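 Caspase-3/7 activation measured with a Caspase-Glo 3/7 luminescent assay. Cells were plated as for the high-throughput viability assay and exposed for 24 h to serial dilutions. EC50 was obtained from the dose-response.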

For the next test, the system named is U-266. The test is described as follows: Cytotoxicity against human U266 cells after 72 hrs by resazurin/resorufin-based fluorescence assay. It counts as functional, cell-based. Conditions: U-266, 72 h.
In another test the test system is T47D. The test is described as follows: Cytotoxicity against human T47D cells after 72 hrs by resazurin/resorufin-based fluorescence assay. Type of test: functional, cell-based.
For another test, the system named is MCF7. The test can be described thus: Cytotoxicity against human MCF7 cells after 72 hrs by resazurin/resorufin-based fluorescence assay. It counts as functional, cell-based. Conditions: MCF7, 72 h.
Test [9] can be described thus: Cytotoxicity against human MDA-MB-436 cells after 72 hrs by resazurin/resorufin-based fluorescence assay. It counts as functional, cell-based. Conditions: MDA-MB-436, 72 h.
Test [10] addresses T1, CDK2/Cyclin A2. The test can be described thus: Inhibition of human CDK2/Cyclin A2 using PKTPKKAKKL as substrate by PK/LDH spectrophotometric analysis. Type of test: protein-complex assay.
Test [11] relates to A673. The test is described as follows: Cytotoxicity against human A673 cells after 72 hrs by resazurin/resorufin-based fluorescence assay. Type of test: functional, cell-based. Conditions: A673, 72 h.
A further test relates to MDA-MB-231. The test can be described thus: Cytotoxicity against human MDA-MB-231 cells after 72 hrs by resazurin/resorufin-based fluorescence assay. It counts as functional, cell-based. Conditions: MDA-MB-231, 72 h.
A further test relates to NCI-H929. The test is described as follows: Induction of apoptosis in human NCI-H929 cells assessed as increase in cleaved caspase-3 level at 0.005 uM after 24 hrs by FACS flow cytometric analysis relative to control. It counts as functional. The essentials: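 Active caspase-3 was detected with a FITC-labelled monoclonal antibody by flow cytometry, and the percentage of cells with raised cleaved caspase-3 is reported. Triplicate experiments.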
For orientation: Flow cytometry measures light scatter and fluorescence of single cells or particles in a stream.

Test [12] has as its system A673. The test can be described thus: Induction of apoptosis in human A673 cells assessed as caspase-3 activation at 0.05 uM to 5 uM after 24 hrs by luminescence assay relative to control. Type of test: functional. The essentials:
as §3

Regarding `Nc1nc(Nc2ccc(S(N)(=O)=O)cc2)sc1C(=O)c1cccnc1`, the half-inhibitory concentration (IC50) is 0.0009 µM against CDK2/Cyclin A2 [1]; 13 µM in test [2]; over 30 µM in test [3]; 2.8 µM with MDA-MB-468; 20 µM in test [4]; 0.02 µM against CDK2/Cyclin A2 [5].
For `COc1cccc2c1C(=O)c1c(O)c3c(c(O)c1C2=O)C[C@@](O)(C(=O)CO)C[C@@H]3O[C@H]1C[C@H](N)[C@H](O)[C@H](C)O1` [DOXORUBICIN], the 50% inhibitory concentration (IC50) was found to be 0.11 µM in the test with BT-549; 0.076 µM in the test on SK-UT-1; 0.59 µM with HOS-TE85; 0.27 µM in [6]; 0.14 µM with SW872; 0.09 µM in the test with SK-BR-3. The IC50 with SK-ES1 came out at 0.042 µM; in test [7] it was 0.065 µM; in the test on U-266 it was 0.67 µM. Besides, the concentration giving a half-maximal response (EC50) in the test with A673 [8] is 0.39 µM.
`Nc1nc(Nc2ccc(S(N)(=O)=O)cc2)sc1C(=O)c1ccc2ccccc2c1`: the half-inhibitory concentration (IC50) in the test on BT-549 is over 10 µM; with T47D it was 4.5 µM; in the test on MCF7 it was 5.9 µM; in the test with HOS-TE85, 9.7 µM; in test [9] it was 5.3 µM; in [6], over 10 µM. The IC50 in the test with SW872 is over 10 µM; against CDK2/Cyclin A2 [10] it was 82 µM; in the test on MDA-MB-468 it was 5.5 µM; with SK-BR-3, 6.1 µM; in the test on SK-ES1, 4.8 µM; in test [7], 4.3 µM. In addition, the half-inhibitory concentration (IC50) in the test on A673 [11] was 3.7 µM; in the test on MDA-MB-231, over 10 µM; with U-266 it was 7.9 µM.
As to `Nc1nc(Nc2ccc(S(N)(=O)=O)cc2)sc1C(=O)c1cccc(F)c1`, the IC50 in the test with BT-549 was over 10 µM; with SK-UT-1, 1.6 µM; in the test with T47D, 0.98 µM; in the test on MCF7, 1.3 µM; in the test on HOS-TE85, 2.2 µM; in [9], 1.3 µM. For the same compound, the IC50 is 4.8 µM in test [2]; 3.9 µM in [3]; 6.8 µM in [6]; 3.1 µM with SW872; 0.8 µM in the test with MDA-MB-468; 1.2 µM with SK-BR-3. The IC50 in the test on SK-ES1 came out at 1.1 µM; in test [7], 1 µM; in the test with A673 [11] it was 0.45 µM; in the test on MDA-MB-231, 1.2 µM; in [4] it was 6.4 µM; in the test on U-266, 1.5 µM. Besides, the half-maximal inhibitory concentration (IC50) at CDK2/Cyclin A2 [5] was determined as 0.05 µM.
As for `CCc1cnn2c(NCc3ccc[n+]([O-])c3)cc(N3CCCC[C@H]3CCO)nc12` [DINACICLIB], the IC50 with BT-549 was over 10 µM; in test [9], under 0.005 µM; in the test with SK-BR-3, under 0.005 µM; with MDA-MB-231 it was under 0.005 µM. The Activity in the test with NCI-H929 amounted to 63%; with A673 [12], 280%.
